Reference: ChEMBL document CHEMBL4130539, “Novel ureidopropanamide based N-formyl peptide receptor 2 (FPR2) agonists with potential application for central nervous system disorders characterized by neuroinflammation” (Eur J Med Chem, 2017)
The source made the active and inactive calls. The rule behind the calls is not given here.

Assays:
[1] = target: T1, N-formyl peptide receptor 2 (Homo sapiens, UniProt P25090); assay: Agonist activity at human FPR2 expressed in human HL60 cells assessed as induction of calcium mobilization; assay type: functional, cell-based
T1 sequence (P25090 whole entry): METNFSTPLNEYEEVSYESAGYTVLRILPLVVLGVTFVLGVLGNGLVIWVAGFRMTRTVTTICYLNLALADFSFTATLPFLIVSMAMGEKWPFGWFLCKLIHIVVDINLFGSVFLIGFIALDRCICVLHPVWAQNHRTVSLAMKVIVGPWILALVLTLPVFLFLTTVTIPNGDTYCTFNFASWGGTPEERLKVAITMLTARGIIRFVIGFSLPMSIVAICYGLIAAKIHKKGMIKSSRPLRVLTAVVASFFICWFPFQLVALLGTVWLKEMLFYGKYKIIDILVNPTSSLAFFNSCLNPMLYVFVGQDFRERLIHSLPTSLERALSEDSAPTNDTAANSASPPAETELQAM

[2] = target: T2, N-formyl peptide receptor 2 (Homo sapiens) (UniProt P25090); assay: Agonist activity at human FPR2 expressed in human HL60 cells assessed as induction of calcium mobilization relative to control; assay type: functional, cell-based
T2 sequence (whole entry): T1 sequence (P25090 whole entry)

[3] = Metabolic stability in rat liver microsomes assessed as parent compound remaining at 10 uM preincubated for 10 mins followed by NADPH addition measured after 30 mins by liquid chromatographic method; assay type: ADME, microsome; conditions: 0.5 h
[4] = system: Microglia; assay: Cytotoxicity against Sprague-Dawley rat primary microglia cells assessed as cell death at 0.5 to 10 uM after 24 hrs by LDH assay; assay type: cell-based
[5] = system: Microglia; assay: Proinflammatory activity in Sprague-Dawley rat primary microglia cells assessed as induction of NO level up to 10 uM after 24 hrs by Griess reagent based assay; assay type: cell-based
Outline: (§1)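 Rat primary cortical microglia (Sprague-Dawley pups, 1–2 days old, >95% Iba-1/CD11b-positive) given agonist without LPS for 24 h; WRW4 added 30 min before agonist where indicated. Supernatant NO measured with Griess reagent (540 nm, 10 min room temperature); TNF-α and IL-1β by ELISA. Values normalized to vehicle-treated cells (100%).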

[6] = system: Microglia; assay: Cytotoxicity against Sprague-Dawley rat primary microglia cells assessed as cell death at 50 uM after 24 hrs by LDH assay; assay type: cell-based
[7] = system: Microglia; assay: Anti-inflammatory activity in Sprague-Dawley rat primary microglia cells assessed as inhibition of LPS-induced NO level up to 10 uM pretreated for 1 hr followed by LPS stimulation for 24 hrs in presence of FPR2 antagonist WRW4 by Griess reagent based assay; assay type: functional, cell-based
Outline: (§2)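 Primary microglia from cortices of 1–2-day-old Sprague-Dawley rats, shaken off mixed cultures at day 9 in vitro, >95% Iba-1/CD11b-positive, used 2 days after plating. Agonist added 1 h before LPS (E. coli 0111:B4, 100 ng/ml) for 24 h; WRW4 given 30 min before agonist where stated. Medium NO by Griess reaction (540 nm); TNF-α and IL-1β by ELISA. Data as % of vehicle-treated control.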

[8] = target: T2, N-formyl peptide receptor 2 (Homo sapiens); assay: Agonist activity at FPR2 in human neutrophils assessed as induction of calcium mobilization measured every 5 secs for 240 secs by Fluo-4-AM dye based fluorometric method relative to fMLF
[9] = system: Microglia; assay: Proinflammatory activity in Sprague-Dawley rat primary microglia cells assessed as induction of TNFalpha level up to 10 uM after 24 hrs by ELISA; assay type: cell-based; outline: as §1
[10] = target: T1, N-formyl peptide receptor 2; assay: Agonist activity at FPR2 in human neutrophils assessed as induction of calcium mobilization measured every 5 secs for 240 secs by Fluo-4-AM dye based fluorometric method; assay type: functional; conditions: read-out: EC50
[11] = system: Microglia; assay: Anti-inflammatory activity in Sprague-Dawley rat primary microglia cells assessed as inhibition of LPS-induced NO level at 5 to 10 uM pretreated for 1 hr followed by LPS stimulation for 24 hrs by Griess reagent based assay; assay type: functional, cell-based; outline: as §2
[12] = target: T3, fMet-Leu-Phe receptor (Homo sapiens) (UniProt P21462); assay: Agonist activity at human FPR1 expressed in human HL60 cells assessed as induction of calcium mobilization measured every 5 secs for 240 secs by Fluo-4-AM dye based fluorometric method relative to fMLF; assay type: functional, cell-based
T3 sequence (whole entry): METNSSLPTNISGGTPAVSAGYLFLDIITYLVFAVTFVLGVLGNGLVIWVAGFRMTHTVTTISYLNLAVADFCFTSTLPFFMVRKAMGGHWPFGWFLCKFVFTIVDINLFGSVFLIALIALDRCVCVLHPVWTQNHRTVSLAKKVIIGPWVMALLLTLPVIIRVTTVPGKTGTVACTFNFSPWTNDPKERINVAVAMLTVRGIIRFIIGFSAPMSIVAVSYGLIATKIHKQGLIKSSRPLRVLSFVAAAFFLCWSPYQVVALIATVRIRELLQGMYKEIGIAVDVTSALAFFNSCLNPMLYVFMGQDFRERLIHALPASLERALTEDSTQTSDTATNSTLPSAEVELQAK

[13] = system: Microglia; assay: Proinflammatory activity in Sprague-Dawley rat primary microglia cells assessed as induction of IL-1beta level up to 10 uM after 24 hrs in presence of FPR2 antagonist WRW4 by ELISA; assay type: cell-based; outline: as §1
[14] = system: Microglia; assay: Anti-inflammatory activity in Sprague-Dawley rat primary microglia cells assessed as inhibition of LPS-induced TNFalpha level up to 10 uM pretreated for 1 hr followed by LPS stimulation for 24 hrs in presence of FPR2 antagonist WRW4 by ELISA; assay type: functional, cell-based; outline: as §2
[15] = system: Microglia; assay: Cytoprotection against LPS-induced cell death in Sprague-Dawley rat primary microglia cells at 1 to 5 uM pretreated for 1 hr followed by LPS stimulation for 24 hrs by LDH assay; assay type: functional, cell-based
[16] = system: Microglia; assay: Cytoprotection against LPS-induced cell death in Sprague-Dawley rat primary microglia cells at 0.5 to 50 uM pretreated for 1 hr followed by LPS stimulation for 24 hrs by MTT assay; assay type: functional, cell-based
[17] = target: T1, N-formyl peptide receptor 2; assay: Agonist activity at human FPR2 expressed in human HL60 cells assessed as induction of calcium mobilization measured every 5 secs for 240 secs by Fluo-4-AM dye based fluorometric method; assay type: functional, cell-based; conditions: read-out: EC50
[18] = system: Microglia; assay: Proinflammatory activity in Sprague-Dawley rat primary microglia cells assessed as induction of IL-1beta level up to 10 uM after 24 hrs by ELISA; assay type: cell-based; outline: as §1
[19] = target: T2, N-formyl peptide receptor 2 (Homo sapiens); assay: Agonist activity at human FPR2 expressed in human HL60 cells assessed as induction of calcium mobilization measured every 5 secs for 240 secs by Fluo-4-AM dye based fluorometric method relative to WKYMVM; assay type: functional, cell-based
[20] = system: Microglia; assay: Proinflammatory activity in Sprague-Dawley rat primary microglia cells assessed as induction of NO level up to 10 uM after 24 hrs in presence of FPR2 antagonist WRW4 by Griess reagent based assay; assay type: cell-based; outline: as §1
[21] = system: Microglia; assay: Anti-inflammatory activity in Sprague-Dawley rat primary microglia cells assessed as inhibition of LPS-induced IL-1beta level up to 10 uM pretreated for 1 hr followed by LPS stimulation for 24 hrs in presence of FPR2 antagonist WRW4 by ELISA; assay type: functional, cell-based; outline: as §2
[22] = Half life in rat liver microsomes at 10 uM preincubated for 10 mins followed by NADPH addition by liquid chromatographic method; assay type: ADME, microsome
[23] = system: Microglia; assay: Anti-inflammatory activity in Sprague-Dawley rat primary microglia cells assessed as inhibition of LPS-induced IL-1beta level up to 10 uM pretreated for 1 hr followed by LPS stimulation for 24 hrs by ELISA; assay type: functional, cell-based; outline: as §2
[24] = system: Microglia; assay: Proinflammatory activity in Sprague-Dawley rat primary microglia cells assessed as induction of TNFalpha level up to 10 uM after 24 hrs in presence of FPR2 antagonist WRW4 by ELISA; assay type: cell-based; outline: as §1
[25] = Efflux ratio of apparent permeability in hCMEC/D3 cells at 5 to 10 uM after 2 hrs by UV-spectroscopic method; assay type: ADME, cell-based; conditions: human, hcmec/d3, 2 h
[26] = system: Microglia; assay: Cytotoxicity against Sprague-Dawley rat primary microglia cells assessed as reduction in cell viability at 0.5 to 10 uM after 24 hrs by MTT assay; assay type: cell-based
[27] = system: Microglia; assay: Cytotoxicity against Sprague-Dawley rat primary microglia cells assessed as reduction in cell viability at 50 uM after 24 hrs by MTT assay; assay type: cell-based
[28] = system: Microglia; assay: Anti-inflammatory activity in Sprague-Dawley rat primary microglia cells assessed as inhibition of LPS-induced TNFalpha level up to 10 uM pretreated for 1 hr followed by LPS stimulation for 24 hrs by ELISA; assay type: functional, cell-based; outline: as §2
[29] = Intrinsic clearance in rat liver microsomes at 10 uM preincubated for 10 mins followed by NADPH addition by liquid chromatographic method; assay type: ADME, microsome
[30] = target: T4, fMet-Leu-Phe receptor (Homo sapiens, UniProt P21462); assay: Agonist activity at human FPR1 expressed in human HL60 cells assessed as induction of calcium mobilization measured every 5 secs for 240 secs by Fluo-4-AM dye based fluorometric method; assay type: functional, cell-based; conditions: read-out: EC50
T4 sequence (P21462 whole entry): T3 sequence (whole entry)

[31] = system: Microglia; assay: Anti-inflammatory activity in Sprague-Dawley rat primary microglia cells assessed as inhibition of LPS-induced NO level up to 10 uM pretreated for 1 hr followed by LPS stimulation for 24 hrs by Griess reagent based assay; assay type: functional, cell-based; outline: as §2
[32] = system: Microglia; assay: Anti-inflammatory activity in Sprague-Dawley rat primary microglia cells assessed as inhibition of LPS-induced IL-1beta level at 0.05 to 0.1 uM pretreated for 1 hr followed by LPS stimulation for 24 hrs by ELISA; assay type: functional, cell-based; outline: as §2
[33] = system: Microglia; assay: Anti-inflammatory activity in Sprague-Dawley rat primary microglia cells assessed as inhibition of LPS-induced TNFalpha level at 0.05 to 0.1 uM pretreated for 1 hr followed by LPS stimulation for 24 hrs by ELISA; assay type: functional, cell-based; outline: as §2
[34] = target: T4, fMet-Leu-Phe receptor; assay: Agonist activity at human FPR1 expressed in human HL60 cells assessed as induction of calcium mobilization; assay type: functional, cell-based

SMILES	Stability [3]	Activity [4]	Activity [5]	Activity [6]	Efficacy [8]	Activity [9]	EC50 [10]	Efficacy [12]	Activity [13]	Activity [15]	Activity [16]	EC50 [17]	Activity [18]	Efficacy [19]	Activity [20]	inhibition [21]	t1/2 [22]	inhibition [23]	Activity [24]	Ratio [25]	further results
O=C(Nc1ccc([N+](=O)[O-])cc1)N[C@@H](Cc1c[nH]c2ccccc12)C(=O)NCC1(c2ccccc2)CC1	11%																				EC50 [1]: 7.6 µM; Efficacy [2]: 60%
N#Cc1ccc(C[C@H](NC(=O)Nc2ccc([N+](=O)[O-])cc2)C(=O)NCC2(c3ccccc3)CC2)cc1	56%	Non-Toxic	Non-Toxic	Toxic	115%	Non-Toxic	2.5 µM	75%	Non-Toxic	Active	inactive	0.63 µM	Non-Toxic	100%	Non-Toxic	Active	2 h	Active	Non-Toxic	5.06	inhibition [7]: Active; inhibition [11]: Active; inhibition [14]: Active; Activity [26]: Non-Toxic; Activity [27]: Toxic; inhibition [28]: Active; Microsomal intrinsic clearance (CLint) [29]: 5.78 µL/min/mg; EC50 [30]: 2.8 µM
O=C(Nc1ccc([N+](=O)[O-])cc1)N[C@H](Cc1cccnc1)C(=O)NCC1(c2ccccc2)CC1	45%	Non-Toxic	Non-Toxic	Toxic	90%	Non-Toxic	0.12 µM	145%	Non-Toxic	Active	inactive	2.9 µM	Non-Toxic	60%	Non-Toxic	inactive	1.65 h	Active	Non-Toxic	3.7	inhibition [31]: inactive; Activity [26]: Non-Toxic; inhibition [28]: Active; Microsomal intrinsic clearance (CLint) [29]: 7 µL/min/mg; EC50 [30]: 1.5 µM
N#Cc1ccc(C[C@H](NC(=O)Nc2ccc(F)cc2)C(=O)NCC2(c3ccc(F)c(Cl)c3)CC2)cc1	33%	Non-Toxic	Non-Toxic	Toxic	130%	Non-Toxic	0.19 µM	55%	Non-Toxic	Active	inactive	3.9 µM	Non-Toxic	80%	Non-Toxic	inactive	0.8 h	Active	Non-Toxic	2.6	inhibition [32]: inactive; inhibition [14]: inactive; inhibition [31]: inactive; inhibition [33]: inactive; Activity [26]: Non-Toxic; Activity [27]: Toxic; inhibition [28]: Active; Microsomal intrinsic clearance (CLint) [29]: 14.4 µL/min/mg; EC50 [30]: 5.2 µM
COc1ccc(NC(=O)N[C@@H](Cc2c[nH]c3ccccc23)C(=O)NCC2(c3ccc(OC)cn3)CCCCC2)cc1	4%																				EC50 [34]: 0.26 µM
